Hits are enriched below; roughly 2.5% of the tested compounds scored in any of these assays.
SENP8 block-1: blocks human SENP8 cleavage of Nedd8 substrate; Q96LD8; recombinant SENP8, Nedd8 substrate fluorescence; inhibition, % at 20 µM; hit rate 0.64% among 360,000; in the data active = inhibition mostly above about 40%, no sharp cut-off; inactive = mostly below about 27%
SENP7 inh: blocks the human protease SENP7; recombinant SENP7, Z-RLRGG-aminoluciferin luminescence, 40 min; inhibition, % at 5 µM; Q9BQF6; AID 434973; hit rate 1.5% among 330,000;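 active = inhibition above about 50% at the single test dose, limit read from the data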;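 also: plate controls were DMSO with enzyme for no effect and no enzyme buffer wells for full effect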
SENP1 inh: SENP1 (human) catalytic domain inhibition; Q9P0U3; recombinant SENP1 catalytic domain, CyPet-SUMO1-YPet FRET cleavage; inhibition, % at 10 µM; hit rate 0.21% among 360,000; AID 624204;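 active = inhibition at least 30% at 10 µM, raw YFP signal under a set limit, fluorescence ratio 0.5 to 1.5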;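 also: 0% = enzyme with DMSO and 100% = no enzyme wells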
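system = hSENP1 catalytic domain, recombinant | reagent = SFCypet-SUMO1-SFYpet substrate at 25 nM | doses = one dose per compound, 10 µM, 0.5% DMSO | incubation = enzyme reaction for 50 min at room temperature, dark | measured by = FRET, CFP and YFP emission | controls = no-enzyme low, enzyme-DMSO high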
SENP8 block-2: SENP8 protease inhibition. hit rate 1.2% among 330,000. purified SENP8, Z-RLRGG-aminoluciferin cleavage, luminescence. inhibition, % at 10 µM. AID 2540. Q96LD8; in the data active = inhibition above about 50%
SENP6 inh: blocks the human protease SENP6. inhibition, % at 10 µM. hit rate 1.8% among 330,000. Recombinant SENP6 catalytic domain, aminoluciferin luminescence. AID 2599;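 active = inhibition above about 50% at the single tested dose, limit read from the data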;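 also: plate controls were DMSO wells with enzyme for no effect and DMSO wells lacking enzyme for full effect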
Target sequence (Q9GZR1 628-1112 limits assumed): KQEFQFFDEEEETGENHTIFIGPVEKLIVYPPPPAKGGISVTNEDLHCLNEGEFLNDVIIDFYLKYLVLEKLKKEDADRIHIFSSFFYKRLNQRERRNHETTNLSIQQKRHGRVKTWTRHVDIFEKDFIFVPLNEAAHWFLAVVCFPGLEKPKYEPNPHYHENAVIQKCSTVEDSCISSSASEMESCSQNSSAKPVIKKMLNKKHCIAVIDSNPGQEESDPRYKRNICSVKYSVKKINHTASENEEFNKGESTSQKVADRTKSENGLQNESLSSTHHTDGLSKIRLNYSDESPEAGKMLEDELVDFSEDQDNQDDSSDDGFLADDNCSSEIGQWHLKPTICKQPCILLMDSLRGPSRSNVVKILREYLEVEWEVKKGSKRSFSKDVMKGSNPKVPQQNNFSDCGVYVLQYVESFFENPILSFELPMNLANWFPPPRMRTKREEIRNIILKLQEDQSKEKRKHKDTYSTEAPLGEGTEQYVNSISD
SENP8 confirm: confirmation of human SENP8 protease inhibitors; shares compounds with SENP7 inh; Recombinant SENP8, Z-RLRGG-aminoluciferin luminescence, 60 min; inhibition, % at 12.5 µM; hit rate 40% among 6,200;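 active = mean inhibition across replicates above about 50%, limit read from the data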
SENP6 confirm: human SENP6 inhibition, confirmed. shares compounds with SENP7 inh. recombinant SENP6, Z-RLRGG-aminoluciferin luminescence. inhibition, % at 12.5 µM. hit rate 58% among 6,200. AID 488915
SENP7 conf: confirmation of human SENP7 protease inhibitors; shares compounds with SENP7 inh; recombinant SENP7, Z-RLRGG-aminoluciferin luminescence, 40 min; inhibition, % at 12.5 µM; hit rate 69% among 6,200
Casp3 select: inhibits human caspase-3 in SENP selectivity test; shares compounds with SENP7 inh; purified caspase-3, Z-DEVD-aminoluciferin luminescence, 60 min; inhibition, % at 12.5 µM; hit rate 60% among 6,200;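 active = mean inhibition above about 50%, limit read from the data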;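 also: plate controls were enzyme with DMSO for no effect and wells without caspase-3 for full effect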
Luc interf: luminescence interference (SENP counter-screen) | shares compounds with SENP7 inh | Pre-incubated SENP8/Z-RLRGG-aminoluciferin, luciferase luminescence interference | inhibition, % at 12.5 µM | hit rate 39% among 6,200 | AID 488919;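 active = mean inhibition above about 50% when retested at one dose, limit read from the data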;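 also: plate controls were DMSO wells with completed reaction for no effect and substrate without enzyme for full effect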
* hit, by the source's call; · = no result shown.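 The calls were made as follows, unless noted: active = mean inhibition above about 50% in the one-dose retest (limit read from the data); inactive = the rest.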

SMILES	SENP8 block-1	SENP7 inh	SENP1 inh	SENP8 block-2	SENP6 inh	SENP8 confirm	SENP6 confirm	SENP7 conf	Casp3 select	Luc interf
CCOCCCNC1=C(Cl)C(=O)c2ccccc2C1=O	47*	54*	-1	47	75*	5	33	2	5	4
O=C(Nc1ccc(OC(F)F)c(Cl)c1)c1cccc(OC(F)F)c1	18	27	-1	15	62*	52*	48	76*	12	65*
CS(=O)(=O)c1ccc2nc(NC(=O)c3cccc([N+](=O)[O-])c3)sc2c1	-14	97*	3	95*	95*	98*	99*	102*	97*	78*
CCc1ccc2oc(-c3cc(N=Cc4cccc(OC)c4O)ccc3O)nc2c1	·	89*	·	92*	86*	84*	84*	87*	76*	28
O=C(O)c1ccc(/C=N/N2CCN(c3ccccc3)CC2)cc1	17	72*	3	62*	62*	7	12	16	6	8
C=Cc1ccc(CC2(C)C(=O)Nc3ccc(-c4cccnc4)cc32)cc1 (stereo not given)	5	·	0	·	·	·	·	·	·	·
O=C(Nc1sc2c(c1C(=O)O)CCCCC2)c1ccccc1	-100	83*	0	95*	99*	97*	100*	103*	98*	98*
O=C(O)CC(NC(=O)Cc1ccc([N+](=O)[O-])cc1)c1ccc2c(c1)OCO2 (stereo not given)	13	-3	5	-1	7	·	·	·	·	·
Cc1ccc2nsnc2c1S(=O)(=O)N(CCO)Cc1cc2cc3c(cc2[nH]c1=O)OCCO3	-165	71*	-14	-5	-32	-10	-6	-13	-2	2
COc1ccc(-c2cc(C(=O)N3CCc4ccccc4C3)no2)cc1	23	2	6	-9	6	·	·	·	·	·
Clc1ccccc1-c1nnc2sc(-c3ccc4c(c3)OCO4)nn12	-294	8	2	2	19	·	·	·	·	·
COc1ccc(S(=O)(=O)NCC(=O)N(CC(=O)NCC2CCCO2)Cc2ccc(F)cc2)cc1 (stereo not given)	16	0	0	-8	-23	·	·	·	·	·
Oc1[nH]c2ccccc2c1N=Nc1cccc(Cl)c1	24	64*	0	47	36	-20	-2	14	8	-5
O=C(Nc1ccc2c(c1)OCCO2)c1cc2sccc2n1Cc1ccccc1	-33	-1	-5	-8	-6	·	·	·	·	·
Cc1oc(/N=C/c2ccccc2)c(C#N)c1C	21	-4	-4	11	31	·	·	·	·	·
O=c1oc(-c2cccs2)nc2sc3c(c12)CCCC3	-37	89*	-73	74*	75*	47	49	46	70*	20
Nc1ccc(-c2cc(N)n(-c3ccccc3)n2)cc1	-174	18	-1	13	7	·	·	·	·	·
Cc1ccnc(NC(=O)c2ccc3c(c2)NC(=O)C(C)S3)c1 (stereo not given)	5	25	4	41	55*	20	36	27	36	34
Cc1cc(C(=O)Nc2ccc(N3CCOCC3)c(Cl)c2)c(C)o1	23	58*	2	57*	77*	71*	69*	88*	77*	74*
CC(Sc1nncs1)C(=O)Nc1ccc(S(=O)(=O)Nc2ncccn2)cc1 (stereo not given)	8	-7	2	11	-11	·	·	·	·	·
COc1cccc(C(=O)OCC(=O)c2ccc(Br)s2)c1	4	40	0	25	54*	53*	49	78*	36	21
COc1ccc2[nH]c(-c3ccccc3)cc2c1	-307	90*	4	86*	92*	13	89*	99*	61*	27
O=C(O)c1ccc(/C=C2\SC(=S)N(Nc3ccccc3)C2=O)cc1	28	78*	3	82*	95*	92*	92*	98*	84*	76*
COc1cccc(N2[C@@H](CC(C)=O)c3ccc(/C=C/C(C)=O)cc3S2(=O)=O)c1	-3	3	-8	0	1	·	·	·	·	·
c1ccc2nc3c(nc2c1)[nH]c1ccccc13	-214	75*	-58	60*	29	22	71*	92*	76*	15
SMILES	SENP8 block-1	SENP7 inh	SENP1 inh	SENP8 block-2	SENP6 inh	SENP8 confirm	SENP6 confirm	SENP7 conf	Casp3 select	Luc interf
CC(=O)/C(N=Nc1ccc(C(=O)O)cc1)=C(\C)O	26	67*	1	44	76*	58*	58*	87*	92*	73*
O=C1CC(N(CCc2ccccc2)C(=S)Nc2cc(Cl)ccc2Cl)C(=O)N1c1c(Cl)cccc1Cl (stereo not given)	24	-3	1	-11	-11	·	·	·	·	·
Cc1nc(Nc2ccc(C(=O)O)cc2)sc1-c1ccccc1	-400	100*	0	96*	95*	72*	92*	67*	18	6
COc1ccc(NC(=O)Nc2cc(C)ccc2F)cc1	14	-5	-1	88*	92*	1	92*	101*	91*	59*
O=C(NC(=S)N1CCN(C/C=C/c2ccccc2)CC1)c1ccco1	4	-5	-7	-4	2	·	·	·	·	·
O=C(NCc1cccs1)C1CCC(=O)N(Cc2cccc(C(F)(F)F)c2)C1 (stereo not given)	1	-7	2	-10	-6	·	·	·	·	·
O=Cc1ccccc1OCc1ccc2c(c1)OCO2	13	92*	1	91*	97*	96*	97*	101*	95*	90*
Cc1ccc(CNC(=O)[C@H](C)N2C(=O)N3CCc4c([nH]c5ccccc45)[C@@]3(C)C2=O)cc1	2	-2	1	-3	0	·	·	·	·	·
Cc1cc(C)n(CC(O)Cn2c3ccc(Cl)cc3c3cc(Cl)ccc32)c(=O)n1 (stereo not given)	4	95*	5	-7	-9	2	4	7	-2	2
COc1ccc(CCNC(=O)c2cc(C3CC3)nc3c2cnn3C(C)C)cc1	-178	-1	-1	-4	-13	·	·	·	·	·
N=C1SCC(=O)N1c1nc(-c2ccccc2)cs1	10	87*	-3	89*	96*	-5	4	-6	42	-5
COc1ccc(-c2nc(-c3ccccn3)ncc2S(C)(=O)=O)cc1	12	0	1	-8	-11	·	·	·	·	·
Cc1ccc(Nc2nc(-c3ccccc3)cs2)nc1	-1	89*	0	91*	-23	85*	97*	102*	84*	72*
CC(=O)Nc1nc(-c2ccc(-c3ccccc3)cc2)cs1	-14	·	2	·	·	·	·	·	·	·

Source: PubChem (Sanford-Burnham Center for Chemical Genomics)
